Lipid droplet = hepatic lipid droplet formation modulation | inhibition, % at 6.5 µM | AML12 mouse hepatocytes, oleate lipid droplets, BODIPY imaging | AID 1656 | hit rate 0.4% among 240,000;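 active means lipid droplet intensity inhibited by at least 50%, with more than 500 cells counted; inconclusive means wells with under 300 cells, treated as cytotoxic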
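Test system: AML12 mouse liver cells; schedule: overnight exposure; technique: high-content imaging of BODIPY-stained droplets and DAPI nuclei; read-out: % inhibition of corrected integrated BODIPY droplet signal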
Yeast superoxide = caloric restriction mimetics inhibiting age-related superoxide in yeast; S. cerevisiae aged cells, superoxide DHE fluorescence; hits give low values; superoxide response (% of plate mean), % at 10 µM; hit rate 0.18% among 330,000; AID 2690;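 active means superoxide response under a set limit, about three screen SD below normal, cut at about 65% in these data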;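 further: yeast aged for seven days with compound at 30 °C before DHE staining; 100% = average MFI of all compound-treated wells on the plate with controls excluded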
SR-BI DiI-HDL act = enhances SR-BI lipid uptake from DiI-HDL | CHO ldlA[mSR-BI] cells, DiI-HDL uptake fluorescence, 3 h; 100 = double the neutral-control signal | activation, % at 12.5 µM | hit rate 0.096% among 320,000 | AID 504775;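 active means mean replicate activation of at least 60% and every replicate at or above 60%; inconclusive means mean or all-replicate condition met, but not both; inactive means mean below 60% and not all replicates reaching 60%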;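 further: 0% = median plate neutral-control signal and 100% = twice that signal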
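Test system: SR-BI-overexpressing, LDLR-lacking CHO cells. Measured by: DiI fluorescence, bottom read. Medium: Ham's F12 with 0.5% BSA, HEPES 25 mM, pH 7.4. Timing: 3 h uptake period with compound, 37 °C.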
SR-BI HDL uptake = blocks mouse SR-BI lipid uptake from DiI-HDL | hit rate 0.96% among 320,000 | inhibition, % at 12.5 µM | Q61009 | ldlA[mSR-BI] CHO cells, DiI-HDL uptake fluorescence, 3 h;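 active means mean replicate inhibition of at least 70% and a set share of replicates each scoring 70 or more; inconclusive means meets just one of the two criteria; inactive means fails both criteria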;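 further: 0% = median of neutral control wells and 100% = median of positive control wells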
AHR activator = activators of human aryl hydrocarbon receptor. P35869. AHR-responsive luciferase reporter cells, luminescence. activation, % at 5 µM. hit rate 2.5% among 320,000; in the data active means activation above about 47%;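 further: 0% = vehicle wells and 100% = reference agonist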
Target sequence (P35869 whole entry, looked up): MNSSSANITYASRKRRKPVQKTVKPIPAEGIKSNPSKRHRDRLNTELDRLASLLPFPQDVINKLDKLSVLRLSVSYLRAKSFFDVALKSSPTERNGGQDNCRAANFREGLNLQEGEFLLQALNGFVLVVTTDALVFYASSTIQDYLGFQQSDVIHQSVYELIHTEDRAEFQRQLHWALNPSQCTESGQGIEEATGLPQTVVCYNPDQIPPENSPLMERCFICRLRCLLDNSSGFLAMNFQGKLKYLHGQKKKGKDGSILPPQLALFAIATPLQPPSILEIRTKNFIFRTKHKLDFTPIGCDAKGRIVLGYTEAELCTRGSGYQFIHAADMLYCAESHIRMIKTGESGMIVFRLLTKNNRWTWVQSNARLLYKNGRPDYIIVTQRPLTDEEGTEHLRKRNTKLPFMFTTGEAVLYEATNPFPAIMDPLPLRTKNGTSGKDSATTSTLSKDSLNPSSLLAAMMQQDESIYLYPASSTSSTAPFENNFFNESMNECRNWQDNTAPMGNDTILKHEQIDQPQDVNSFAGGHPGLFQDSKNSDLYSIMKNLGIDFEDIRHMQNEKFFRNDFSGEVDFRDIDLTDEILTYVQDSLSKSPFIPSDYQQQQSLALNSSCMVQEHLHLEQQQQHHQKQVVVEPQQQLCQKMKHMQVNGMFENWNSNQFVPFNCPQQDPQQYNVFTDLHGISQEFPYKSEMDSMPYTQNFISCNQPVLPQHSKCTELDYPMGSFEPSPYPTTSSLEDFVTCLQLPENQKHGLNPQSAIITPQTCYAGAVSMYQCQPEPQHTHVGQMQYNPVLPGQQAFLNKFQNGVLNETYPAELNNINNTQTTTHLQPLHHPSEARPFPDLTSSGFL
SMARCA2 activ = activators of SMARCA2 function; MG213 cells, MMTV-luciferase reporter, dexamethasone, overnight; activation, % at 9.1 µM; hit rate 1% among 370,000; in the data active means activation above about 7.8%;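 further: 0% = vehicle wells and 100% = reference activator wells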
Starred values were filed as active, the others as inactive; ? = inconclusive; / = not tested or not shown. This is a sample that favours compounds with a hit; in the whole collection about 4.3% have one here.

SMILES	Lipid droplet	Yeast superoxide	SR-BI DiI-HDL act	SR-BI HDL uptake	AHR activator	SMARCA2 activ
COc1ccc(Nc2nc(NCCO)nc(N3CCCC3)n2)cc1	/	106.2	20.8	-20.8	28.0	0.1
CCN(CC)C(=O)CC[C@H]1CC[C@]2(CCCN(Cc3nccn3C)C2)O1	/	/	/	/	/	-1.7
CCSc1nc2sc3c(c2c(=O)[nH]1)CCc1ccccc1-3	-3.9	106.3	-18.1	18.1	56.6*	0.1
CC1=NN(c2nc(-c3ccc(C)cc3)cs2)C(=O)C1N=Nc1cccc(O)c1 (configuration not stated)	-0.2	119.0	-63.7	63.7	-1.6	1.0
CC(C)N(C)Cc1nnnn1CC(=O)N(C)Cc1ccc(F)cc1	11.8	87.7	-1.3	1.3	49.4*	-1.6
O=C(NNC(=O)c1ccccc1OCc1ccccc1)c1ccccc1F	/	94.3	-10.2	10.2	53.3*	4.1
O=C1CSC(c2ccc(F)cc2)N1c1ccccc1F (configuration not stated)	?	94.6	14.1	-14.1	3.6	-0.6
C/C(=N\Nc1ccc([N+](=O)[O-])cc1)c1ccc(-n2nncc2C)cc1	-5.9	81.2	-43.9	43.9	50.0*	-1.5
O=Cc1cn(-c2ccccc2)nc1-c1ccncc1	2.1	88.8	0.8	-0.8	60.4*	-2.5
Cc1cc(-c2nc3cccnc3s2)ccc1NS(=O)(=O)c1ccc2c(c1)OCCO2	-13.8	90.7	8.4	-8.4	47.6*	0.2
Cc1[nH]nc(-c2ccc(OCc3cnn(-c4ccccc4)c3)cc2O)c1Oc1ccccc1F	/	92.1	-24.9	24.9	49.9*	-0.1
COc1ccc(-n2c(SCC(=O)N3CCCCC3C)nnc2-c2cccnc2)cc1 (configuration not stated)	1.5	113.1	116.7*	-116.7	2.9	3.9
O=C(Cn1nnc(-c2ccccc2)n1)N1CCCCC1	1.0	94.2	-6.1	6.1	7.2	0.8
CN(CCOC(=O)c1cc2ccccc2o1)C1CN(Cc2cn(Cc3ccc([N+](=O)[O-])cc3)nn2)S(=O)(=O)C1 (configuration not stated)	/	/	/	/	/	-0.2
Cc1ccc2nc(C)cc(Nc3ccc4c(c3)OCCO4)c2c1	/	96.8	-6.8	6.8	69.4*	-1.8
Cc1cc2c(c(=O)o1)[C@@]1(C(=O)N(C)c3ccc([N+](=O)[O-])cc31)C1=C(CCCC1=O)O2	/	/	/	/	/	-7.5
C=CCc1c(C)nc(C)nc1N/N=C/c1ccccc1	-5.9	105.1	-4.0	4.0	65.7*	-1.0
CCOc1ccc(NC(=O)CN(C)C(=O)c2ccccc2OCCOc2ccccc2)cc1OCC	/	102.4	-82.1	82.1*	2.4	-3.1
CCN(CC(=O)NCc1ccc(F)cc1)C(=O)/C=C/c1ccc(S(=O)(=O)N(CC)CC)cc1	-8.9	95.6	-75.7	75.7*	1.7	-3.5
CC(C)C[C@H]1COc2cc(N3CCSCC3)ccc2S(=O)(=O)N1C	/	/	/	/	/	-1.8
COC(=O)CCC[C@H](C)[C@@H](NS(=O)(=O)c1ccc(C)cc1)C(C)(C)C	/	/	/	/	/	-4.5
CCC(C)[C@H](NC(=O)OC(C)(C)C)C(=O)N[C@@H](Cc1ccccc1)C(=O)OC (some centres not stated)	/	/	/	/	/	-2.5
CC(C)(C)c1ccc(S(=O)(=O)N2CCC(c3cn4ccccc4n3)CC2)cc1	/	/	/	/	/	1.3
COC(=O)Cn1c2ccc(F)cc2c2nc(C)sc21	/	81.2	4.6	-4.6	4.8	-2.8
Cc1ccc(-n2nc(C)c3c2OC(N)=C(C#N)C3c2ccc(C)o2)cc1 (configuration not stated)	-37.9	94.0	2.0	-2.0	33.3	-0.7
SMILES	Lipid droplet	Yeast superoxide	SR-BI DiI-HDL act	SR-BI HDL uptake	AHR activator	SMARCA2 activ
COc1ccc2nc(NC(=O)c3cccc(-c4cc5ccccc5oc4=O)c3)sc2c1	14.8	136.9	-77.3	77.3*	12.5	-0.9
Cc1[nH]n(-c2ccccc2)c(=O)c1/C=N/NC(=O)c1cccc(F)c1	/	116.8	-132.4	132.4*	21.9	-1.9
CCOc1ccc(NC(=O)CN(C)C(=O)c2cccc3ccccc23)cc1OCC	/	/	-77.7	77.7*	/	-2.1
C/C(CCc1oc2ccc(Br)cc2c1-c1ccc(C)o1)=N/O	5.6	105.0	-37.1	37.1	56.4*	1.0
CCN1C(=O)C(CC(=O)Nc2ccccc2)S/C1=N\c1ccccn1 (configuration not stated)	-3.4	93.0	-78.0	78.0*	1.6	-2.2
O=C(Nc1ccccc1)Nc1cc(OCC(F)(F)F)cc(OCC(F)(F)F)c1	-7.7	/	-92.4	92.4*	/	-10.2
O=C(CCNC(=O)c1ccc(Br)cc1)NCc1ccccc1F	/	119.9	-3.5	3.5	3.0	-0.6
CC1=[N+](C)c2c(ccc3cccnc23)C1(C)C	0.2	/	97.3*	-97.3	/	-7.2
CCCc1cc(NCCCn2ccnc2)n2nc(C)c(-c3ccccc3)c2n1	/	113.3	2.4	-2.4	62.6*	0.4
CCN1CCN(c2cc(-c3ccccc3)nc3cc(-c4cccc(F)c4)nn23)CC1	-2.0	89.2	-33.8	33.8	5.9	-2.9
COC(=O)[C@]12C[C@H](CC(=O)NCCCN3CCCC3=O)C(=O)N(Cc3ccco3)C1=C[C@H](COCc1ccccc1)O[C@@H]2C	/	/	/	/	/	-1.5
Cc1cc(N)c(-n2cc3c(=O)n(C)c(=O)n(C)c3c2)cc1C	7.1	109.4	7.6	-7.6	55.7*	3.6
CN(CCOC(=O)CCCc1ccccc1)C1CN(Cc2cn(Cc3ccccc3F)nn2)S(=O)(=O)C1 (configuration not stated)	/	/	/	/	/	-2.6
COc1ccccc1/C=C/C(=O)NC(=S)NCC1CCCO1 (configuration not stated)	5.5	97.3	-17.5	17.5	69.0*	0.7
CCC(=O)N1CCc2cc(Br)c(S(=O)(=O)NC3CCN(Cc4ccccc4)CC3)cc21	/	/	/	/	/	-0.3
Cc1ccc(C(=O)NNc2c3ccccc3nc3ccccc23)cc1	1.1	92.0	-96.7	96.7*	39.0	-0.2
COc1cccc(/C=N/Nc2ncnc3c2[nH]c2ccc(C)cc23)c1OC	22.4	103.4	6.8	-6.8	62.1*	-2.5
COc1ccccc1C(=O)N1CCC(Oc2cccnc2)CC1	/	/	/	/	/	1.0
Cc1cc(C)c(C)c(N=Nc2nc3ccccc3n2C)c1C	14.8	94.5	-79.4	79.4*	42.5	-5.4
Nc1nn2cc(-c3ccc(Br)cc3)nc2c2ccccc12	5.8	113.1	/	/	65.5*	6.9
C/C(=N\NC(=O)c1cc2c(s1)CCC(C)C2)c1ccncc1 (configuration not stated)	-3.0	103.6	-60.0	60.0	55.9*	0.2
COC(=O)C(CN)CN1C(=O)c2ccccc2C1=O (configuration not stated)	/	/	/	/	/	-1.3
O=C(/C=C/c1ccc(Br)o1)Nc1nnc(C2CC2)s1	-3.5	103.3	/	/	66.0*	/
O=C(NC1CCCCN(Cc2ccc(OC(F)(F)F)cc2)C1=O)c1ccc(F)c(F)c1 (configuration not stated)	/	/	/	/	/	-2.4
